In ChEMBL document CHEMBL1157015, “New isatin derivatives with antioxidant activity” (Eur J Med Chem, 2010) one finds TIME and Activity data, which are given here for two compounds.

Common to all, as to type: functional
A short description of assay [1]: Antioxidant activity against hydroperoxyl radical assessed as inhibition time at 2.97 uM by Briggs-Rauscher method. Summed up: (§1)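 Briggs–Rauscher oscillating reaction run under acidic conditions (pH ca. 2). Read-out is the inhibitory phase induced in the oscillations.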
Assay [2] in a line: Antioxidant activity against hydroperoxyl radical assessed as inhibition time at 2.25 uM by Briggs-Rauscher method. A digest of the protocol: as §1
A short description of assay [3]: Antioxidant activity against hydroperoxyl radical assessed as inhibition time at 3.71 uM by Briggs-Rauscher method. A digest of the protocol: as §1
Assay [4] can be described thus: Antioxidant activity against hydroperoxyl radical assessed as inhibition time at 1.48 uM by Briggs-Rauscher method. A digest of the protocol: as §1
A short description of assay [5]: Antioxidant activity against hydroperoxyl radical assessed as resorcinol equivalent by Briggs-Rauscher method. Summed up: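 Briggs–Rauscher oscillating reaction run at acidic pH (ca. 2), using resorcinol as standard. Activity is expressed relative to resorcinol from the inhibitory phase of the oscillations.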
Assay [6] in a line: Antioxidant activity against ABTS radical assessed as trolox equivalent by TEAC assay. A digest of the protocol: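 TEAC assay run at pH 7.4 against the ABTS radical cation. Trolox served as standard, with activity expressed relative to it.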
The nature of assay [7]: Antioxidant activity against hydroperoxyl radical assessed as inhibition time at 3.34 uM by Briggs-Rauscher method. A digest of the protocol:
as §1

Calls of active or inactive are those of the source. The calls are words filed in the database; no cut-off is given here.

As for `COc1cc(C2(c3cc(OC)c(N)cc3OC)C(=O)Nc3ccccc32)c(OC)cc1N`, the TIME was determined as 0.24 h in assay [1]; 0.216 h in assay [2]; 0.296 h in assay [3]; 0.154 h in assay [4]; 0.269 h in assay [7]. The Activity in assay [5] turned out to be 1.28 µM; in assay [6], 1.4 mM.
As for `COc1ccc(OC)c(NC(=O)C(=O)c2ccccc2NC(C)=O)c1`, the outcome in assay [5] and in assay [6] was inactive.
